Sampled rows, rich in hits. Any-hit rate of the full collection: about 1.2%.
Lipid droplet = modulators of hepatic lipid droplet formation; AML12 mouse hepatocytes, oleate lipid droplets, BODIPY imaging; inhibition, % at 6.5 µM; 240,000 compounds, 0.4% hits; AID 1656;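 active = lipid droplet intensity inhibited by at least 50%, with more than 500 cells counted; inconclusive = wells with under 300 cells, treated as cytotoxic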
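Technique: fluorescence imaging, 20x objective, two fields per well / Assay system: AML12 hepatocytes (mouse) / Measure: % inhibition of lipid droplet signal / Doses: 6.5 µM single-point dosing / Incubation: overnight exposure / Reagent: 100 µM oleic acid challenge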
Rce1 inh = inhibitors of yeast Ras-converting enzyme; Q03530; 290,000 compounds, 0.27% hits; yeast membranes, quenched prenylated peptide cleavage fluorescence; calls only; AID 2563;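 active = fall in fluorescence gain of 50% or more versus controls, with final raw signal at or below 3038400; inconclusive = same 50% fall but final raw signal above 3038400; inactive = fall in fluorescence gain under 50%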;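 also: plate controls were neutral control wells for no effect and wells lacking membranes for full effect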
Target sequence (Q03530 whole entry, looked up): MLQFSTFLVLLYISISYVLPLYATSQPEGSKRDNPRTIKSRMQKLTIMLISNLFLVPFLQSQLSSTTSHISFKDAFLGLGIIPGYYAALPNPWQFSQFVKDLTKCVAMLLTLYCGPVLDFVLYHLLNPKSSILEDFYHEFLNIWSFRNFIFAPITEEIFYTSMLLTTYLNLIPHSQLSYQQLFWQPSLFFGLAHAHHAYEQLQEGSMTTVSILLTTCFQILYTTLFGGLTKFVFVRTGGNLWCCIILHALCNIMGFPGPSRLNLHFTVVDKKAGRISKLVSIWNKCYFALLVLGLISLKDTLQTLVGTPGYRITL
GAA850 FXN act = activators of GAA850 frataxin (FXN) promoter; HEK293 lucGAA850 FXN promoter luciferase reporter, 24 h; percent of 10 µM SAHA response; activation, % at 6 µM; 360,000 compounds, 0.56% hits; AID 540364;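 active = activation above the average of all compounds screened plus 3 SD, cutoff fixed separately per campaign, cut at about 7.5% in these data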;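 also: 0% = DMSO wells and 100% = 10 µM SAHA wells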
proCasp3 act = activates human procaspase-3; P42574; recombinant procaspase-3 D3A, Ac-DEVD-pNA absorbance 405 nm; activation, % at 8.5 µM; 330,000 compounds, 0.11% hits;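 active = activation above the mean of all tested compounds plus 3 SD, cut at about 21% in these data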;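 also: 0% = DMSO alone and 100% = DMSO wells spiked with extra 5 µM PC-3 D3A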
Target sequence (P42574 whole entry D9A/D28A/D175A): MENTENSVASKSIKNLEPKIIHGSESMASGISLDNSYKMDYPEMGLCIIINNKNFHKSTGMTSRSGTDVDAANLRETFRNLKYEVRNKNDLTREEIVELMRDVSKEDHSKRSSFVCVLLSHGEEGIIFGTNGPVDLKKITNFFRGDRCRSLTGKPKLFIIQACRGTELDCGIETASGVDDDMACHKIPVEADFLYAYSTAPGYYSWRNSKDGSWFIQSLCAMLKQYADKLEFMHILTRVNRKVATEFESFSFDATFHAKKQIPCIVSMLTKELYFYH
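Test system: Procaspase-3 D3A mutant; medium: Zinc-free HEPES/NaCl buffer with 0.01% Triton X-100 at pH 7.4; reagent: DEVD-pNA substrate; doses: one concentration, 8.5 µM nominal, 0.8% DMSO; times: 1 h preincubation plus 2 h reaction at 25 °C; signal: Epi-absorbance at 405 nm of released p-nitroaniline, 0 and 120 min; replicates: singlicate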
p-CIP stab down = lowers stability of the mouse p/CIP coactivator protein; Q05BA5; F442A p/CIP-EGFP cells, EGFP fluorescence, 16 h; decrease of EGFP signal, % at 10 µM; 290,000 compounds, 0.01% hits; AID 1984;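 active = EGFP signal decrease of at least 30% at 10 µM or well 3 SD below plate mean, unless failing retest; inactive = the rest, including hits failing retest or dose response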
procasp7 counter = counter-screen: procaspase-7 (human) activation. P55210. recombinant procaspase-7, Ac-DEVD-pNA absorbance 405 nm; D23A/D198A/D206A triple mutant, cannot self-cleave; scale: DMSO 0, 5 µM enzyme 100. activation, % at 8.5 µM. 330,000 compounds, 0.093% hits. AID 463210;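 active = percent activation above the screen-wide mean plus 3 SD, cut at about 25% in these data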
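signal = Epi-absorbance of released pNA at 405 nm, two timepoints | assay system = Uncleavable procaspase-7 mutant enzyme | reagent = Ac-DEVD-pNA substrate, 400 µM as added | times = 1 h enzyme–compound preincubation and 2 h substrate reaction, both 25 °C | benchmarks = low DMSO alone, high DMSO plus 5 µM PC-7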
* hit, by the source's call; i = inactive; ? = inconclusive; · = no result given; + = active, no number.

SMILES	Lipid droplet	Rce1 inh	GAA850 FXN act	proCasp3 act	p-CIP stab down	procasp7 counter
O=c1c2ccccc2oc2ccccc12	·	·	1	·	·	·
Cc1ccc(-n2nc3c(c2NC(=O)CC(C)C)CS(=O)(=O)C3)cc1	-3	i	3	1	-3	-3
O=C(O)c1ccc(Nc2nc3ccc(Cl)cc3[nH]2)cc1	2	+	2	-8	-5	-9
CC(Oc1ccc2cc(-c3ccccc3)c(=O)oc2c1)C(=O)NCC1CCC(C(=O)O)CC1 (centres undefined)	-1	?	1	7	1	-2
COc1ccc(/C=N/Nc2nncc3ccccc23)cc1	1	i	6	5	-4	-6
O=C(NCC1CC1)c1cc(-c2ccccc2)nn1CC1CC(c2cccc([N+](=O)[O-])c2)=NO1 (centres undefined)	·	+	1	5	·	-3
CCOC(=O)C1=C(C)N=c2s/c(=C3\C(=O)Nc4ccccc43)c(=O)n2C1c1ccc2c(c1)OCO2 (centres undefined)	59*	i	1	-7	-7	7
CS(=O)(=O)c1ccc(C(=O)OCc2nnc(-c3ccc(Cl)cc3)o2)cc1[N+](=O)[O-]	8	i	14*	-2	7	-3
CCCCc1cc(=O)oc2cc(OCC(=O)N3CCC(C(N)=O)CC3)ccc12	4	i	2	8	5	2
COc1ccc([C@@H]2[C@@H]3C(=O)N(C(C)(C)C)C(=O)[C@@H]3[C@]3(C)C(=O)N(c4cccc(F)c4)C(=O)N23)cc1	0	i	2	-1	-3	-4
O=C(Nc1ccccc1N1CCOCC1)C1CCCO1 (centres undefined)	·	·	-1	-3	·	-3
CCCCn1c(=O)[nH]c(=O)c2c1nc(-c1ccc(OC)c(Br)c1)n2CC(C)C	2	+	-2	-12	-12	-6
Nc1nc(CSC(=S)N2CCOCC2)nc(Nc2ccc(F)cc2)n1	0	i	6	-1	1	1
CCc1ccc(C(O)c2ncc(-c3ccccc3Cl)[nH]2)cc1 (centres undefined)	·	·	-3	·	·	·
Cc1ccc(-c2cc(C(=O)O)c3cc(Br)ccc3n2)o1	-4	i	2	-18	-1	-23
O=C(Nc1nc(-c2ccc(Cl)cc2Cl)cs1)c1ccc(OCC2CCCO2)cc1 (centres undefined)	77*	i	-2	5	1	-1
Cc1cc(C)n(Cc2ccc(NC(=O)c3ccc(COc4ccccc4Br)cc3)cc2)n1	·	+	-6	3	-9	3
Cc1noc(NC(=O)c2c(-c3c(Cl)cccc3Cl)noc2C)c1[N+](=O)[O-]	21	i	0	-5	-9	4
CCOC(=O)c1cc(C)[nH]c1C	13	i	0	-1	-9	-1
N#Cc1c(N2CCN(C(=O)c3ccccc3Cl)CC2)nc(-c2ccccc2)c2c1CCCC2	·	i	2	4	-8	1
COc1ccccc1CNc1nc(NCCOc2ccccc2Cl)c2sccc2n1	·	·	-1	·	·	·
COc1ccc(-c2nc(CC(=O)O)cs2)cc1OC	12	+	·	-5	-10	11
COc1ccc(CCN(C)C(=O)c2ccc(S(=O)(=O)Nc3ccccc3C)cc2)cc1OC	-5	+	·	-3	-21	-3
O=C1CC(c2ccccc2)CC2=C1C1(CCCC1)N=C(Nc1nc3ccccc3o1)N2 (centres undefined)	·	·	1	·	·	·
COc1cccc(CN(C)C(=O)c2ccc(N3CCCC3)c([N+](=O)[O-])c2)c1	30	i	0	3	-12	-13
SMILES	Lipid droplet	Rce1 inh	GAA850 FXN act	proCasp3 act	p-CIP stab down	procasp7 counter
COc1ccc(OCc2cnc(Cl)s2)cc1	·	i	17*	-10	-20	7
CC(=O)N(C)c1ccc(NC(=O)/C=C/c2ccccc2Cl)cc1	·	+	5	-3	-4	-2
c1ccc(-n2cnnc2SCc2cn3cccnc3n2)cc1	·	+	-3	7	-2	13
O=[N+]([O-])c1ccc(-c2cnc(SC(c3ccccc3)c3ccccc3)[nH]2)cc1	7	+	-2	-7	-9	-3
O=C(Nc1sc2c(c1C(=O)c1ccc(Cl)cc1)CCCC2)c1cccnc1	-1	+	5	-1	11	7
COc1ccccc1N1CCN(C(=O)c2coc(=O)c(Br)c2)CC1	14	+	2	-6	0	-3
CC1(C(=O)NS(=O)(=O)Cc2ccccc2C(F)(F)F)CCN1C(=O)Cc1ccccc1 (centres undefined)	·	·	0	·	·	·
Cc1c(Nc2cc(Cl)c3nonc3c2[N+](=O)[O-])c(=O)n(-c2ccccc2)n1C	-32	·	13*	·	-6	·
O=C(COC(=O)Cn1cc(C(F)(F)F)ccc1=O)NCc1ccccc1	·	·	-1	·	·	·
Cc1cc(NC(=O)CCN2CCC(C)CC2)ccc1Br	-47	i	1	·	-9	·
CCOC(=O)c1c(NC(=O)c2cccc(N3C(=O)CCC3=O)c2)sc(C)c1C	·	+	4	3	0	4
COc1ccc(-n2c(C)cc(C(=O)CN3C(=O)c4ccccc4C3=O)c2C)cc1	-30	i	4	-2	-12	-1
CC(=O)N(C)c1ccc(NC(=O)N2CCOCC2)cc1	-2	i	-2	10	14	10
CCN(CC)S(=O)(=O)c1ccc(OC)c(NC(=O)OCc2ccccc2)c1	-20	i	3	-1	-11	-1
C=CCNc1oc(/C=C/c2ccccc2)nc1C#N	·	+	5	3	-10	5
CC(C)c1cccc(-c2csc(C(C)(O)c3cccc(F)c3)n2)c1 (centres undefined)	·	·	1	·	·	·
Cc1nc(CN(C)c2ncnc3ccc(-c4ccc5c(c4)OCO5)cc23)cs1	·	·	-4	·	·	·
CN(C)CCNc1ncnc2oc(-c3ccccc3)c(-c3ccccc3)c12	-31	+	3	·	-12	·
Cc1ccc2c(C)c(C(=O)N(Cc3ccc(F)cc3)C3CCS(=O)(=O)C3)oc2c1 (centres undefined)	-35	+	1	-8	-12	-3
COc1ccc(-n2nc(C(=O)NCC(=O)NC(C)C)c3ccccc3c2=O)cc1	·	i	-2	10	-17	3
Cc1ccc(C(=O)c2c3ccc(C(F)(F)F)cc3[n+]([O-])n2CCCC(N)=O)cc1	·	+	2	7	·	-4
Cc1c(N)cc(S(=O)(=O)O)cc1NC(=O)c1cccc([N+](=O)[O-])c1	·	·	0	·	·	·
